Data on 1 compound can be found in paper PMC7004521 (Cancer Science, 2019).

The EC90 is the point of the concentration-response curve where the effect stands at 90%. One may read the IC50 as the point on the concentration scale where inhibition reaches its midpoint.

One data set deals with c‐MET phosphorylation. The conditions noted are these: read-out: EC90 (90% inhibition of c‐MET phosphorylation); total concentration; c‐MET‐dependent mouse tumor models; cited from earlier work.
Another data set is described as follows: Plasma pharmacokinetics. Type of data set: in vivo, human. An outline of the steps: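 Capsules (100–600 mg bid) or tablets (400 mg bid) were given orally. In escalation, plasma was drawn pre-dose and at 0.5, 1, 2, 4, 6 and 8 h on cycle 1 days 1 and 15, plus pre-dose on C1D2, C1D16, C2D1 and C3D1. In expansion, non-NSCLC patients had the C1D15 profile plus pre-dose samples. Analysis was validated LC-MS/MS (LLOQ 1 ng/mL) with noncompartmental parameters.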

For the next data set, the system named is MET. The conditions noted are these: cellular assays; cited from earlier work.
Data set [1] can be described thus: End of treatment / discontinuation reasons. Type of data set: in vivo, human. The note with it: dose‐expansion part, six of 38 patients.
Data set [2] is described as follows: Dose-limiting toxicities, MTD and RP2D determination. The class given is in vivo, human.
The test system of the next data set is p‐MET. Briefly: p‐MET immunohistochemistry in paired tumor biopsies. The note with it: 450 mg bid capsule, cycle 1 day 15, one advanced CRC patient. Type of data set: in vivo, human.

On to `CNC(=O)c1ccc(-c2cnc3ncc(Cc4ccc5ncccc5c4)n3n2)cc1F` [capmatinib], for which the EC90 in the data set with c‐MET phosphorylation was approximately 71 nM. Moreover, the “drug accumulation following multiple doses” value in “Plasma pharmacokinetics” (400 mg bid tablets) is “Limited drug accumulation”; in “Plasma pharmacokinetics” (capsules 450 and 600 mg bid) it was “ca. twofold”. The “Racc (accumulation ratio), Mean (SD)” value is reported as 1.54 (0.786) in the data set “Plasma pharmacokinetics” (Cycle 1 Day 15, 100 mg bid n=3); 1.36 (0.869) in “Plasma pharmacokinetics” (Cycle 1 Day 15, 200 mg bid n=5); 1.08 (0.443) in the data set “Plasma pharmacokinetics” (Cycle 1 Day 15, 250 mg bid n=3); 1.38 (0.614) in “Plasma pharmacokinetics” (Cycle 1 Day 15, 350 mg bid n=3); 1.09 (0.408) in the data set “Plasma pharmacokinetics” (Cycle 1 Day 15, 400 mg bid tablet n=5); 2.36 (1.75) in “Plasma pharmacokinetics” (Cycle 1 Day 15, 450 mg bid n=5). Besides, the “Racc (accumulation ratio), Mean (SD)” value in the data set “Plasma pharmacokinetics” (Cycle 1 Day 15, 600 mg bid n=15) is reported as 2.07 (0.848). Further, the “drug accumulation ratio following multiple doses” value in “Plasma pharmacokinetics” (capsules) was “one‐ to twofold”. In addition, in “Plasma pharmacokinetics” (capsules, 100 to 600 mg bid), the “dose proportionality of steady‐state AUCtau and Cmax” value is “generally dose proportional”. Further, in “Plasma pharmacokinetics” (steady state), the “mean exposure, tablet 400 mg bid versus capsules 600 mg bid” value is reported as “comparable mean exposure”. The “Cmax, Mean (SD)” value in the data set “Plasma pharmacokinetics” (steady state, Cycle 1 Day 15, 200 mg bid n=5) is given as 2500 (856) ng/mL. In addition, the “Tmax, Median” value in the data set “Plasma pharmacokinetics” (steady state, Cycle 1 Day 15, 250 mg bid n=3) is on record as 1.00 h; in “Plasma pharmacokinetics” (steady state, Cycle 1 Day 15, 400 mg bid tablet n=8) it was 2.02 h. In addition, in the data set with MET, the IC50 is approximately 1 nM. Further, the “patients discontinued as a result of AE” value in data set [1] is reported as 16%. The “posterior probability of excessive toxicity (BLRM)” value in data set [2] (600 mg bid dose level, dose‐escalation phase) came out at 20.1%. Also, in data set [2] (up to 600 mg bid capsules), the MTD entry is reported as “not reached”. For the same compound, in the data set on p‐MET, the “p‐MET H‐score (IHC) on treatment” value is 2.
